Experimental data published in ChEMBL document CHEMBL4825702, “5-Aminonaphthalene derivatives as selective nonnucleoside nuclear receptor binding SET domain-protein 2 (NSD2) inhibitors for the treatment of multiple myeloma” (Eur J Med Chem, 2021).
Active and inactive are the calls of the source. The rule behind the calls is not given here.

Key:
[1] = target: Histone-lysine N-methyltransferase, H3 lysine-36 specific (Homo sapiens, UniProt Q96L73); experiment: Inhibition of NSD1 (unknown origin) using SAM as substrate preincubated for 10 mins followed by substrate addition measured after 4 hrs by AlphaLISA method
[2] = target: Histone-lysine N-methyltransferase SETD2 (Homo sapiens, UniProt Q9BYW2); experiment: Inhibition of SETD2 (unknown origin) using SAM as substrate preincubated for 10 mins followed by substrate addition measured after 4 hrs by AlphaLISA method
[3] = target: Histone-lysine N-methyltransferase EZH2 (Homo sapiens, UniProt Q15910); experiment: Inhibition of EZH2 (unknown origin) using SAM as substrate preincubated for 10 mins followed by substrate addition measured after 4 hrs by HTRF method
In short: (§1)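 HTRF assay: inhibitor plus enzyme preincubated 10 min at room temperature, then peptide/SAM mix added and incubated at room temperature. Antibody and SA-XL665 detection mix added for 1 h in subdued light. Emission read at 665 and 620 nm; IC50 from two separate experiments.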

[4] = target: Histone-lysine N-methyltransferase 2A (Homo sapiens, UniProt Q03164); experiment: Inhibition of MLLI (unknown origin) using SAM as substrate preincubated for 10 mins followed by substrate addition measured after 4 hrs by HTRF method; in short: as §1
Histone-lysine N-methyltransferase 2A, sequence (Q03164 1-2718 limits assumed): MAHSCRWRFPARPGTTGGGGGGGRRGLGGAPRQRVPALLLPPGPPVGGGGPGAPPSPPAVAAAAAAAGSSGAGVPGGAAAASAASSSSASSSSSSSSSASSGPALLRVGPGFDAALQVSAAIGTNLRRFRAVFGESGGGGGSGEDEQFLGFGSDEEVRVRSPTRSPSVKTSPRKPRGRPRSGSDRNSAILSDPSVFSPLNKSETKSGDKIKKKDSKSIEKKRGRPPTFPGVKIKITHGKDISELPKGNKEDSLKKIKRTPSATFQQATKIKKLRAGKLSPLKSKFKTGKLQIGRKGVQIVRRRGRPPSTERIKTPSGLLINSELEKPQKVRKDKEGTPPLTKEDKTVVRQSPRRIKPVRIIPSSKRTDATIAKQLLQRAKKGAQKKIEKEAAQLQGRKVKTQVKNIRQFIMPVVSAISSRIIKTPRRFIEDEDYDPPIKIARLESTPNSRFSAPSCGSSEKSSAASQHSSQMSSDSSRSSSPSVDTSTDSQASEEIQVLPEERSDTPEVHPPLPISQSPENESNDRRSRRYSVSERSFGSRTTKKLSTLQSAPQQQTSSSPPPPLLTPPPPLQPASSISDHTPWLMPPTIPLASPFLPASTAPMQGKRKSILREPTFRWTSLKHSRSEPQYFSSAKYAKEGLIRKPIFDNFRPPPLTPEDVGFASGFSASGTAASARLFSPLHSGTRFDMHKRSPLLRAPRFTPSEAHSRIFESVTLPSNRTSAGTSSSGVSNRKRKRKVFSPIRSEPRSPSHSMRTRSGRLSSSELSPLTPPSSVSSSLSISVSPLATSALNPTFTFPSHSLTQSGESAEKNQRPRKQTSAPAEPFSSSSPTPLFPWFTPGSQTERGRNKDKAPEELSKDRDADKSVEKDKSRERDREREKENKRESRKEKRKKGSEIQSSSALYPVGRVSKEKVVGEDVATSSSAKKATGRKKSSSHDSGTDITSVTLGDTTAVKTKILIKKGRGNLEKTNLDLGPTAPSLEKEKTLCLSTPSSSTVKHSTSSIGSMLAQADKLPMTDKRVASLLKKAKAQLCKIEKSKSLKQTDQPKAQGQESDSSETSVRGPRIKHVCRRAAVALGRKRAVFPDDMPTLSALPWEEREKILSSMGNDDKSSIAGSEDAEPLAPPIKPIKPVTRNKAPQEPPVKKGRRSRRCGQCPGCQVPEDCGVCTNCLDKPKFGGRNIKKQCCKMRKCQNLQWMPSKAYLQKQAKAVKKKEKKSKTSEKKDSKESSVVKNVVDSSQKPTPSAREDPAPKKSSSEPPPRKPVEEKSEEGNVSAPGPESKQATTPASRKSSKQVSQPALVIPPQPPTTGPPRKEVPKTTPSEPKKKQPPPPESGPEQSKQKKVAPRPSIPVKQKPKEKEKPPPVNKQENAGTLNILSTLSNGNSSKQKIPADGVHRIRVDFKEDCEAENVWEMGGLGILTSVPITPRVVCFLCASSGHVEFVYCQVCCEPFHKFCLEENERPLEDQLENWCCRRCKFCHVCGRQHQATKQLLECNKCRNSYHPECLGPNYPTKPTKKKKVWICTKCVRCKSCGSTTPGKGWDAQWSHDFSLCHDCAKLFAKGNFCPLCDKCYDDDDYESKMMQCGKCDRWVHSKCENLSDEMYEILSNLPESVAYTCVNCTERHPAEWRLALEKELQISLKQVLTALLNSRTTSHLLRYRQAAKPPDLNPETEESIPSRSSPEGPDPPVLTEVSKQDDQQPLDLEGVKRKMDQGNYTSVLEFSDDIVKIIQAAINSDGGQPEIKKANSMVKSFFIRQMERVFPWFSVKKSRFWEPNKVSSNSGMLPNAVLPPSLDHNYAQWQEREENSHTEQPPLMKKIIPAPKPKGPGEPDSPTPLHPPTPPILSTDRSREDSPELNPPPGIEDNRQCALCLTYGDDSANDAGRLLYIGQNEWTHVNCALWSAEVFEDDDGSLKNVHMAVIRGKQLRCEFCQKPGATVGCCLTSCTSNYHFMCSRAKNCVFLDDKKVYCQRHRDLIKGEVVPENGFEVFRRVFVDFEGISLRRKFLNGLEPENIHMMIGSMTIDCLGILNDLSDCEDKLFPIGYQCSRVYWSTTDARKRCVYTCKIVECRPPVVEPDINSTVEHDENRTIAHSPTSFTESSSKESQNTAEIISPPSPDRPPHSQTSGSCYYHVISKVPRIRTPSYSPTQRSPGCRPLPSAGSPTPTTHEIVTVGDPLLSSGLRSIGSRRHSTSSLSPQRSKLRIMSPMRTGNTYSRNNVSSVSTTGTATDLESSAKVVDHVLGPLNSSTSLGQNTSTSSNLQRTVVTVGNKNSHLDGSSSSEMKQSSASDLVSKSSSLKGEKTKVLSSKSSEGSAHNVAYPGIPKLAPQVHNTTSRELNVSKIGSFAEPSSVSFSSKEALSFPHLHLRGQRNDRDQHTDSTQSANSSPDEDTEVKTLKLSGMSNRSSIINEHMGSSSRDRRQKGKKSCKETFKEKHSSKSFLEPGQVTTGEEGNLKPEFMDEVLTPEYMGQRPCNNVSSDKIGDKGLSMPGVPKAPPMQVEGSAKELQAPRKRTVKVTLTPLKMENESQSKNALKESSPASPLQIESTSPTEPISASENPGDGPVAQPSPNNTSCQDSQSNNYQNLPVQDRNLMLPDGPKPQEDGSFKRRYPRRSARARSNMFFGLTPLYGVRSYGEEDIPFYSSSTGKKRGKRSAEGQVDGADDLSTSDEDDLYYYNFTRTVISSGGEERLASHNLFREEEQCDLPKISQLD
Histone-lysine N-methyltransferase 2A, sequence (Q03164 2719-3969 limits assumed): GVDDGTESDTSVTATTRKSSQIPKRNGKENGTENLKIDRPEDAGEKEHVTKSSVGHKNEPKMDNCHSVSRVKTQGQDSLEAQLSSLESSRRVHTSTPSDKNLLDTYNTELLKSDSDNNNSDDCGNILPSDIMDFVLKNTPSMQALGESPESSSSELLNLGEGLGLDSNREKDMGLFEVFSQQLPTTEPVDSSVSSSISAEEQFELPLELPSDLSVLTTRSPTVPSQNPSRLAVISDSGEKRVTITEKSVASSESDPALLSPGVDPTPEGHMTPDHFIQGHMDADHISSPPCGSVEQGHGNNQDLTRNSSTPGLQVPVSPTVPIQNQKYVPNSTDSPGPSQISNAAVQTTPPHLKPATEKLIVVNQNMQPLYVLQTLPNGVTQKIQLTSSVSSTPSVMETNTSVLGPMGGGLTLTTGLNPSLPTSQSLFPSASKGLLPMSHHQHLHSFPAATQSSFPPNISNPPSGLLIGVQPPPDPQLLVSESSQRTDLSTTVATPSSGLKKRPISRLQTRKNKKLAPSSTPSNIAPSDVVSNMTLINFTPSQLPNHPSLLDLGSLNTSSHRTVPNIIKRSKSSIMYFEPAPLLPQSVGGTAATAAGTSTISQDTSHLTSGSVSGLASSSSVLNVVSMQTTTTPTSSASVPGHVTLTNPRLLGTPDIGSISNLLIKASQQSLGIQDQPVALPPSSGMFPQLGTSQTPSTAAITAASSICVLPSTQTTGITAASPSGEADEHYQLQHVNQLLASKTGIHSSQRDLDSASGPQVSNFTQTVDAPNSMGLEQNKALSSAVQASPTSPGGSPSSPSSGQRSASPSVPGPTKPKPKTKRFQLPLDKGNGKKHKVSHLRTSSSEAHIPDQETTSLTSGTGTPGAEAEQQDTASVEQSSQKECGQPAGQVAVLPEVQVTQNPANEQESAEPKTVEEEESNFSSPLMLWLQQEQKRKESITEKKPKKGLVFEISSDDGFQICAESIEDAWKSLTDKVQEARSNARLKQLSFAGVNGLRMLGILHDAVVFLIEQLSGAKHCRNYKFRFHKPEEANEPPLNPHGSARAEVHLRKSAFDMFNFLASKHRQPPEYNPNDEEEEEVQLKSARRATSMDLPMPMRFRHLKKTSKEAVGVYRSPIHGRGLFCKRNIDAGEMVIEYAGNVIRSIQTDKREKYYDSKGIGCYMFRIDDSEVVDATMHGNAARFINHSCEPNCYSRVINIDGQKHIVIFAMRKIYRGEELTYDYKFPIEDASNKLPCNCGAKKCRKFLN

[5] = target: Histone-lysine N-methyltransferase, H3 lysine-79 specific (Homo sapiens, UniProt Q8TEK3); experiment: Inhibition of DOT1L (unknown origin) using SAM as substrate preincubated for 10 mins followed by substrate addition measured after 4 hrs by AlphaLISA method
[6] = target: Protein arginine N-methyltransferase 5 (Homo sapiens, UniProt O14744); experiment: Inhibition of PRMT5 (unknown origin) using SAM as substrate preincubated for 10 mins followed by substrate addition measured after 4 hrs by AlphaLISA method
Protein arginine N-methyltransferase 5, sequence (O14744 whole entry): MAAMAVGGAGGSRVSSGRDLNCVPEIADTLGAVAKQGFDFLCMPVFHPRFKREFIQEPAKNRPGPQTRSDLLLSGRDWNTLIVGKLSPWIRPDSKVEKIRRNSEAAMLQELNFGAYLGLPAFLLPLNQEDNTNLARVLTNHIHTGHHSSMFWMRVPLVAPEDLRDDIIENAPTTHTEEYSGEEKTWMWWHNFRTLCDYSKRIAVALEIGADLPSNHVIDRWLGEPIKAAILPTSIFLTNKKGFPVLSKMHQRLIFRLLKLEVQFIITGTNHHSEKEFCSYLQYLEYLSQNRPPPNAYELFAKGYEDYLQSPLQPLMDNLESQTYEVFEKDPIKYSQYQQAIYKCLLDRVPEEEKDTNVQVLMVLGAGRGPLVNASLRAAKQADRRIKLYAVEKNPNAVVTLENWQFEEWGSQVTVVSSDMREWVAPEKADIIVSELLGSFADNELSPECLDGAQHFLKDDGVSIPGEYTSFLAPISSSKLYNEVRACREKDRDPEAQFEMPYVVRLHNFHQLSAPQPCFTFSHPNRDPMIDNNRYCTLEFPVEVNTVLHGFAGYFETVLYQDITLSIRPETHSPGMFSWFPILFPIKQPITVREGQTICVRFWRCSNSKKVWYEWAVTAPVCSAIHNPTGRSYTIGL

RS4-11 [7] = experiment: Antiproliferative activity against human RS4-11 cells assessed as reduction in cell viability incubated for 6 days by CCK8 assay; type: functional, cell-based; settings: dose 1-100 µM, time 6.0 day
In short: (§2)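 Cells seeded in triplicate at 6000–20000 per well and left 24 h, then exposed to increasing concentrations for a further 6 days. Viability read with CCK-8 and growth IC50 derived from the dose–response.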

KMS-11 = experiment: Antiproliferative activity against human KMS-11 cells assessed as reduction in cell viability incubated for 6 days by CCK8 assay; type: functional, cell-based; settings: dose 1-100 µM, time 6.0 day; in short: as §2
[8] = Half life in CD-1 mouse at 2 mg/kg, ip measured up to 24 hrs by LC-MS/MS; type: ADME, organism-based; settings: in vivo
In short: (§3)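 CD-1 mice given a single 2 mg/kg dose i.p. or i.v. (n = 3 per group). Blood sampled at 0, 0.083, 0.25, 0.5, 1, 2, 4, 6, 8 and 24 h and centrifuged for plasma, with internal standard added. Plasma deproteinized with methanol/acetonitrile (1:1), supernatant diluted with acetonitrile/water, and compound measured by LC/MS/MS.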

[9] = Half life in CD-1 mouse at 2 mg/kg, iv measured up to 24 hrs by LC-MS/MS; type: ADME, organism-based; settings: in vivo; in short: as §3
[10] = AUC in CD-1 mouse at 2 mg/kg, ip measured up to 24 hrs by LC-MS/MS; type: ADME, organism-based; parameters: route intraperitoneal, dose 2 mg/kg, time <=24; settings: in vivo; in short: as §3
[11] = MRT in CD-1 mouse at 2 mg/kg, ip measured up to 24 hrs by LC-MS/MS; type: ADME, organism-based; settings: in vivo
In short: (§4)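 CD-1 mice dosed at 2 mg/kg i.p. or i.v., n = 3 per group. Blood sampled at 0, 0.083, 0.25, 0.5, 1, 2, 4, 6, 8 and 24 h and spun for plasma. Internal standard added, deproteinized with methanol/acetonitrile (1:1), supernatant diluted and analysed by LC/MS/MS.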

[12] = MRT in CD-1 mouse at 2 mg/kg, iv measured up to 24 hrs by LC-MS/MS; type: ADME, organism-based; settings: in vivo; in short: as §4
RS4-11 [13] = experiment: Antitumor activity against human RS4-11 cells xenografted in SCID mouse assessed as tumor growth inhibition at 50 mg/kg, ip qd administered consecutively for 21 days relative to control; settings: RS4-11, ip, 504 h, read-out: TGI
[14] = target: Ras-related protein R-Ras2 (Homo sapiens) (UniProt P62070); experiment: Inhibition of RRAS2 transcriptional activity in human KMS-11 cells assessed as reduction in H3K36 methylation at 10 uM measured after 72 hrs by chip q-PCR analysis; type: cell-based
Ras-related protein R-Ras2 (Homo sapiens), sequence (P62070 whole entry): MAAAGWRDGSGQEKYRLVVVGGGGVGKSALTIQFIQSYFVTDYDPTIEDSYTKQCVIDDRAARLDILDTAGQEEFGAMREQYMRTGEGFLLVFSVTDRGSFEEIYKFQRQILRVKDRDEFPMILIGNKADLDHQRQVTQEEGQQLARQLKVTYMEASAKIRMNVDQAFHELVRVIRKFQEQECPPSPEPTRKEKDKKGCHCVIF
In short: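 KMS11 cells treated with test agent or DMSO. ChIP with magnetic-bead enzymatic chromatin IP kit using anti-H3K36me2, anti-histone H3 and IgG control antibodies. H3K36me2 quantified by qPCR with primers spanning the promoter regions of TGFA, MET, PAK1 and RRAS2.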

RS4-11 [15] = experiment: cells; settings: Homo sapiens, RS4-11, 72 h, read-out: Activity
RS4-11 [16] = experiment: cells; settings: Homo sapiens, RS4-11, 72 h, read-out: Activity; remark: listed apart in the source
MV4-11 [17] = experiment: cells; settings: Homo sapiens, MV4-11, 72 h, read-out: Activity
MV4-11 [18] = experiment: cells; settings: Homo sapiens, MV4-11, 72 h, read-out: Activity; remark: listed apart in the source
U2932 = experiment: Antiproliferative activity against human U2932 cells assessed as reduction in cell viability incubated for 6 days by CCK8 assay
HL-60 = experiment: Antiproliferative activity against human HL-60 cells assessed as reduction in cell viability incubated for 6 days by CCK8 assay
MV4-11 [19] = experiment: Antiproliferative activity against human MV4-11 cells assessed as reduction in cell viability incubated for 6 days by CCK8 assay
MOLT-4 = experiment: Antiproliferative activity against human MOLT-4 cells assessed as reduction in cell viability incubated for 6 days by CCK8 assay
Jurkat = experiment: Antiproliferative activity against human Jurkat cells assessed as reduction in cell viability incubated for 6 days by CCK8 assay
NCI-H929 = experiment: Antiproliferative activity against human NCI-H929 cells assessed as reduction in cell viability incubated for 6 days by CCK8 assay
OCI-AML-5 = experiment: Antiproliferative activity against human OCI-AML5 cells assessed as reduction in cell viability incubated for 6 days by CCK8 assay
Pfeiffer = experiment: Antiproliferative activity against human Pfeiffer cells assessed as reduction in cell viability incubated for 6 days by CCK8 assay
WSUDLCL2 = experiment: Antiproliferative activity against human WSUDLCL2 cells assessed as reduction in cell viability incubated for 6 days by CCK8 assay
RPMI-8226 = experiment: Antiproliferative activity against human RPMI-8226 cells assessed as reduction in cell viability incubated for 6 days by CCK8 assay
[20] = Inhibition of MET transcriptional activity in human KMS-11 cells assessed as reduction in H3K36 methylation at 10 uM measured after 72 hrs by chip q-PCR analysis

Cl.Nc1cccc2c(S(=O)(=O)NCc3ccccc3)cccc12
IC50 [1]: > 20 µM | IC50 [2]: > 20 µM | IC50 [3]: > 20 µM | IC50 [4]: > 20 µM | IC50 [5]: > 20 µM | IC50 [6]: > 20 µM | Activity (RS4-11 [7]): Dose-Dependent Effect | Activity (KMS-11): Dose-Dependent Effect | half-life [8]: 33.6 min | half-life [9]: 39.6 min | AUC at 24 h [10]: 150 ng·h/mL | MRT [11]: 31.9 min | MRT [12]: 23.8 min | inhibition in vivo at 50 mg/kg (RS4-11 [13]): 37.2% | inhibition [14]: Active | viability at 5 µM (RS4-11 [15]): 2.19% | viability at 10 µM (RS4-11 [16]): 3.53% | viability at 5 µM (MV4-11 [17]): 94.4% | viability at 10 µM (MV4-11 [18]): 94% | Activity (U2932): Active | Activity (HL-60): Active | Activity (MV4-11 [19]): Active | Activity (MOLT-4): Active | Activity (Jurkat): Active | Activity (NCI-H929): Active | Activity (OCI-AML-5): Active | Activity (Pfeiffer): Active | Activity (WSUDLCL2): Active | Activity (RPMI-8226): Active | inhibition [20]: Active
